Data on two compounds can be found in ChEMBL document CHEMBL4270541, “Synthesis and antimicrobial evaluation of amino sugar-based naphthoquinones and isoquinoline-5,8-diones and their halogenated compounds” (Eur J Med Chem, 2018).

The subject of series [1] is Enterococcus faecalis. Briefly: Antimicrobial activity against Enterococcus faecalis INCQS 00234 ATCC 29212 assessed as zone of inhibition at 5 mg/ml after 18 to 24 hrs by disc diffusion method. It is filed as functional. The conditions noted are these: ATCC 29212 INCQS 00234, read-out: IZ.
The test system of series [2] is Escherichia coli. The series is described as follows: Bactericidal activity against Escherichia coli INCQS 00033 ATCC 25922 incubated for 24 hrs followed by transfer of microbial suspension to agar plates and measured after 24 hrs post transfer by resazurin dye-based colorimetric analysis. It is filed as functional. The conditions noted are these: ATCC 25922 INCQS 00033, 24 h, read-out: MBC99.9. The essentials:
(§1)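 For MBC, 10 µL from each clear MIC well was plated on agar and incubated 24 h at 37°C. MBC is the minimum concentration inhibiting 99.9% of growth. […] Triplicate.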

The subject of series [3] is Staphylococcus epidermidis. Briefly: Antimicrobial activity against Staphylococcus epidermidis INCQS 00016 ATCC 12228 at 256 ug/ml after 24 hrs by microdilution assay. It is filed as functional, organism-based. The note with it: ATCC 12228 INCQS 00016.
Series [4] concerns Proteus mirabilis. Briefly: Antimicrobial activity against Proteus mirabilis INCQS 00095 ATCC 15290 assessed as zone of inhibition at 5 mg/ml after 18 to 24 hrs by disc diffusion method. It is filed as functional. The conditions noted are these: read-out: IZ.
For series [5], the system named is Escherichia coli. Briefly: Antimicrobial activity against Escherichia coli INCQS 00033 ATCC 25922 after 24 hrs by microdilution assay. It counts as functional. The conditions noted are these: ATCC 25922 INCQS 00033, 24 h.
For series [6], the system named is Staphylococcus epidermidis. Briefly: Antimicrobial activity against Staphylococcus epidermidis INCQS 00016 ATCC 12228 assessed as zone of inhibition at 5 mg/ml after 18 to 24 hrs by disc diffusion method. It is filed as functional. The note with it: ATCC 12228 INCQS 00016, read-out: IZ.
Series [7] concerns Staphylococcus aureus. Briefly: Bactericidal activity against Staphylococcus aureus INCQS 00015 ATCC 25923 at 256 ug/ml incubated for 24 hrs followed by transfer of microbial suspension to agar plates and measured after 24 hrs post transfer by resazurin dye-based colorimetric analysis. It counts as functional, organism-based. The essentials: as §1
Series [8] concerns Staphylococcus aureus. Briefly: Bactericidal activity against methicillin-resistant Staphylococcus aureus BMB9393 at 256 ug/ml incubated for 24 hrs followed by transfer of microbial suspension to agar plates and measured after 24 hrs post transfer by resazurin dye-based colorimetric analysis. It counts as functional, organism-based. The essentials:
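From MIC wells with no visible growth, 10 µL is transferred to agar plates and incubated 24 h at 37°C. MBC is the minimum concentration inhibiting 99.9% of growth. […] Triplicate.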

The subject of series [9] is Staphylococcus simulans. The series is described as follows: Bactericidal activity against Staphylococcus simulans INCQS 00254 ATCC 27851 at 256 ug/ml incubated for 24 hrs followed by transfer of microbial suspension to agar plates and measured after 24 hrs post transfer by resazurin dye-based colorimetric analysis. It counts as functional, organism-based. Put shortly: as §1

The subject of series [10] is Staphylococcus epidermidis. Briefly: Bactericidal activity against Staphylococcus epidermidis INCQS 00016 ATCC 12228 at 256 ug/ml incubated for 24 hrs followed by transfer of microbial suspension to agar plates and measured after 24 hrs post transfer by resazurin dye-based colorimetric analysis. It counts as functional, organism-based. The conditions noted are these: ATCC 12228 INCQS 00016. Put shortly:
as §1

For series [11], the system named is Staphylococcus aureus. The series is described as follows: Antimicrobial activity against methicillin-resistant Staphylococcus aureus BMB9393 at 256 ug/ml after 24 hrs by microdilution assay. It is filed as functional, organism-based.
Series [12] deals with Staphylococcus simulans. The series is described as follows: Antimicrobial activity against Staphylococcus simulans INCQS 00254 ATCC 27851 assessed as zone of inhibition at 5 mg/ml after 18 to 24 hrs by disc diffusion method. It is filed as functional. The note with it: read-out: IZ.
Series [13] deals with Escherichia coli. Briefly: Antimicrobial activity against Escherichia coli INCQS 00033 ATCC 25922 assessed as zone of inhibition at 5 mg/ml after 18 to 24 hrs by disc diffusion method. The note with it: ATCC 25922 INCQS 00033, read-out: IZ. It counts as functional.
Series [14] relates to Pseudomonas aeruginosa. The series is described as follows: Antimicrobial activity against Pseudomonas aeruginosa INCQS 00099 ATCC 27853 after 24 hrs by microdilution assay. It counts as functional. The note with it: INCQS 00099 ATCC 27853, 24 h.
Series [15] deals with Escherichia coli. Briefly: Ratio of MBC99.9 to MIC for Escherichia coli INCQS 00033 ATCC 25922. It is filed as functional, ATCC 25922 INCQS 00033. Put shortly: (§2)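 MBC/MIC ratio from the 24 h, 37°C microdilution MIC and the agar-plating MBC (99.9% growth inhibition). A ratio ≤2 was classed as bactericidal and ≥4 as bacteriostatic.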
Series [16] deals with Staphylococcus aureus. The series is described as follows: Antimicrobial activity against methicillin-resistant Staphylococcus aureus BMB9393 assessed as zone of inhibition at 5 mg/ml after 18 to 24 hrs by disc diffusion method. It is filed as functional. The note with it: read-out: IZ.
Series [17] can be described thus: Hemolytic activity against human erythrocytes assessed as hemolysis at 200 ug/ml after 3 hrs by spectrophotometric analysis relative to control. It is filed as ADME, cell-based, Erythrocyte. The conditions noted are these: read-out: Activity. Put shortly:
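Erythrocytes collected in citrate tubes, washed three times with PBS pH 7.4 by centrifugation and resuspended in PBS. Incubated with compounds at 200 µg/mL for 3 h at 37°C. Released hemoglobin was read in the supernatant at 545 nm against 1% Triton X-100 (complete lysis) and 1% DMSO (negative control). Below 10% hemolysis was taken as hemocompatible. Three independent experiments.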

The test system of series [18] is Pseudomonas aeruginosa. The series is described as follows: Ratio of MBC99.9 to MIC for Pseudomonas aeruginosa INCQS 00099 ATCC 27853. It counts as functional. Put shortly:
as §2

In series [19] the test system is Staphylococcus aureus. Briefly: Antimicrobial activity against Staphylococcus aureus INCQS 00015 ATCC 25923 at 256 ug/ml after 24 hrs by microdilution assay. It counts as functional, organism-based.
Series [20] relates to Staphylococcus simulans. Briefly: Antimicrobial activity against Staphylococcus simulans INCQS 00254 ATCC 27851 at 256 ug/ml after 24 hrs by microdilution assay. It is filed as functional, organism-based.
The test system of series [21] is Staphylococcus aureus. The series is described as follows: Antimicrobial activity against Staphylococcus aureus INCQS 00015 ATCC 25923 assessed as zone of inhibition at 5 mg/ml after 18 to 24 hrs by disc diffusion method. It is filed as functional. The conditions noted are these: read-out: IZ.
Series [22] has as its system Klebsiella pneumoniae. The series is described as follows: Antimicrobial activity against Klebsiella pneumoniae INCQS 00083 ATCC 4352 assessed as zone of inhibition at 5 mg/ml after 18 to 24 hrs by disc diffusion method. It is filed as functional. The conditions noted are these: read-out: IZ.
Series [23] has as its system Pseudomonas aeruginosa. Briefly: Bactericidal activity against Pseudomonas aeruginosa INCQS 00099 ATCC 27853 incubated for 24 hrs followed by transfer of microbial suspension to agar plates and measured after 24 hrs post transfer by resazurin dye-based colorimetric analysis. The conditions noted are these: INCQS 00099 ATCC 27853, 24 h, read-out: MBC99.9. It is filed as functional. The essentials: as §1

Series [24] relates to Pseudomonas aeruginosa. The series is described as follows: Antimicrobial activity against Pseudomonas aeruginosa INCQS 00099 ATCC 27853 assessed as zone of inhibition at 5 mg/ml after 18 to 24 hrs by disc diffusion method. The conditions noted are these: read-out: IZ. It is filed as functional.

Values after ≈ are worked out from the molar mass of the structure shown. Active and inactive are the calls of the source. The rule behind the calls is not given here.

Turning to `CC1(C)O[C@H]2O[C@H](CNC3=C(Br)C(=O)c4ccccc4C3=O)[C@H](O)[C@H]2O1`, the zone of inhibition at 5000 µg/mL in series [1] was 0 mm; in [4], 0 mm; in series [6] it was 10 mm; in series [12], 9 mm; in series [13] it was 12 mm; in series [16] it was 0 mm. In addition, the zone of inhibition at 5000 µg/mL in series [21] worked out at 8 mm; in series [22], 0 mm; in [24] it was 16 mm. For the same compound, the MBC in series [2] and in [23] was 16 µg/mL (≈ 37.7 µM) in each case. Besides, the result in series [3], in series [7], in [8], in [9], in series [10] and in series [11] was inactive. The result in series [19] and in series [20] was inactive. For the same compound, the MIC in [5] and in series [14] was 16 µg/mL (≈ 37.7 µM) throughout. The Ratio in series [15] and in series [18] was 1 in each case. Also, in series [17], the hemolysis at 3 h, 200 ug/ml is less than 10%.

As to `CC1(C)O[C@H]2[C@@H](O1)[C@@H](CNC1=C(Cl)C(=O)c3ccccc3C1=O)O[C@@H]1OC(C)(C)O[C@@H]12`, the zone of inhibition at 5000 µg/mL in series [1] came out at 0 mm; in series [4], 0 mm; in series [6] it was 8 mm; in series [12] it was 0 mm; in series [13] it was 12 mm; in series [16], 0 mm. Also, the zone of inhibition at 5000 µg/mL came to 9 mm in [21], 0 mm in series [22] and 13 mm in series [24]. Also, the MBC is 16 µg/mL (≈ 35.6 µM) in series [2] and 32 µg/mL (≈ 71.1 µM) in series [23]. Moreover, the result in series [3], in [7], in series [8], in series [9], in [10] and in series [11] was inactive. Also, the outcome in series [19] and in [20] was inactive. In addition, the MIC was 16 µg/mL (≈ 35.6 µM) in series [5] and 32 µg/mL (≈ 71.1 µM) in [14]. Moreover, the Ratio in series [15] and in [18] was 1 in each case. Moreover, the hemolysis at 3 h, 200 ug/ml in series [17] was less than 10%.
